# Experimental data as given in ChEMBL document CHEMBL3085754, “Clicking 3'-azidothymidine into novel potent inhibitors of human immunodeficiency virus” (J Med Chem, 2013).
# The source made the active and inactive calls. The rule behind the calls is not given here.
# Legend:
# CEM-SS [1] = assay: Cytotoxicity against human CEM-SS cells assessed as cell viability at 10 uM after 6 days by MTS assay relative to control; type: cell-based; details: 144 h
# [2] = tested on: Human immunodeficiency virus 1; assay: Antiviral activity against Human immunodeficiency virus 1 3B infected in human CEM-SS cells assessed as inhibition of virus-induced cytopathic effect at 10 uM after 6 days by MTS assay relative to control; type: functional; details: 144 h
# [3] = molecular target: Human immunodeficiency virus type 1 reverse transcriptase (Human immunodeficiency virus 1) (UniProt Q72547); assay: Binding affinity to HIV1 reverse transcriptase assessed as compound incorporation into DNA by primer extension assay
# [4] = tested on: Human immunodeficiency virus 1; assay: Antiviral activity against wild type Human immunodeficiency virus 1 expressing p24 infected in human HeLa P4/R5 cells up to 10 uM preincubated for 16 hrs prior to virus infection measured after 48 hrs by beta-galactosidase-based single replication cycle assay; type: functional, organism-based
# Procedure, shortened: (§1)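 P4R5 indicator cells express CD4, CXCR4, CCR5 and an HIV LTR-driven β-galactosidase reporter, and were kept in DMEM/10% FBS with puromycin. Cells were seeded at 5×10^3 per well and exposed to varying drug concentrations for 16 h. They were then inoculated with 25 ng HIV-1 p24 per well. Infection was quantified 48 h post-infection by fluorescence-based β-galactosidase detection.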
# [5] = molecular target: Human immunodeficiency virus type 1 reverse transcriptase (Human immunodeficiency virus 1, UniProt Q72547); assay: Inhibition of HIV1 reverse transcriptase-mediated [H3]TTP incorporation into poly(rA)-oligo(dT)16 DNA preincubated for 5 mins prior to primer/template and substrate addition by liquid scintillation spectrometric analysis
# Procedure, shortened: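 10 nM wt HIV-1 RT preincubated 5 min with inhibitor in DMSO (1% final), then 40 nM poly(rA)-oligo(dT)16 and 10 μM [3H]TTP added. Buffer 50 mM Tris-HCl pH 8.0, 60 mM KCl, 10 mM MgCl2; 20 min at 37°C. Quenched with cold 10% TCA/20 mM pyrophosphate, glass-fibre filtered, washed with TCA and ethanol, incorporation counted by liquid scintillation.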
# [6] = tested on: Human immunodeficiency virus 1; assay: Antiviral activity against wild type Human immunodeficiency virus 1 expressing p24 infected in human HeLa P4/R5 cells preincubated for 16 hrs prior to virus infection measured after 48 hrs by beta-galactosidase-based single replication cycle assay; type: functional, organism-based; details: Human immunodeficiency virus 1, P4/R5; procedure, shortened: as §1
# [7] = tested on: Human immunodeficiency virus 1; assay: Ratio of EC50 for NNRTI-resistant Human immunodeficiency virus 1 to EC50 for wild type Human immunodeficiency virus 1 expressing p24; type: functional
# [8] = tested on: Human immunodeficiency virus 1; assay: Antiviral activity against NNRTI-resistant Human immunodeficiency virus 1; type: functional, organism-based
# [9] = tested on: Human immunodeficiency virus 1; assay: Antiviral activity against Human immunodeficiency virus 1 3B infected in human CEM-SS cells assessed as inhibition of virus-induced cytopathic effect after 6 days by MTS assay; type: functional, organism-based; details: 144 h
# CEM-SS [10] = assay: Cytotoxicity against human CEM-SS cells assessed as cell viability after 6 days by MTS assay; type: cell-based; details: cem-ss, 144 h
# [11] = Therapeutic index, ratio of CC50 for human CEM-SS cells to EC50 for Human immunodeficiency virus 1 3B; type: cell-based; details: read-out: Ratio CC50/EC50
Compound,Activity (CEM-SS [1]),inhibition at 10 µM [2],further results
COc1ccc2cc(OCc3cn([C@H]4C[C@H](n5cc(C)c(=O)[nH]c5=O)O[C@@H]4CO)nn3)ccc2c1,100%,0%,–
Cc1cn([C@H]2C[C@H](n3nncc3CO)[C@@H](CO)O2)c(=O)[nH]c1=O,100%,0%,–
Cc1cn([C@H]2C[C@H](N=[N+]=[N-])[C@@H](COP(=O)(O)OP(=O)(O)OP(=O)(O)O)O2)c(=O)[nH]c1=O,–,–,Activity [3]: Active
Cc1cn([C@H]2C[C@H](n3nncc3COc3cccc4ccccc34)[C@@H](CO)O2)c(=O)[nH]c1=O,93%,42%,Activity [4]: inactive
Cc1cn([C@H]2C[C@H](n3nncc3-c3cc4ccccc4c4ccccc34)[C@@H](COP(=O)(O)OP(=O)(O)OP(=O)(O)O)O2)c(=O)[nH]c1=O,–,–,IC50 [5]: 11.8 µM
COc1ccc2cc(-c3cnnn3[C@H]3C[C@H](n4cc(C)c(=O)[nH]c4=O)O[C@@H]3CO)ccc2c1,100%,43%,EC50 [6]: 4.1 µM; Ratio EC50 [7]: 0.4; EC50 [8]: 1.8 µM
Cc1cn([C@H]2C[C@H](n3nncc3COc3ccccc3)[C@@H](CO)O2)c(=O)[nH]c1=O,100%,51%,–
Cc1cn([C@H]2C[C@H](n3cc(-c4ccccc4)nn3)[C@@H](CO)O2)c(=O)[nH]c1=O,100%,24%,–
Cc1cn([C@H]2C[C@H](n3cc(COc4cccc5ccccc45)nn3)[C@@H](CO)O2)c(=O)[nH]c1=O,100%,5%,–
Cc1cn([C@H]2C[C@H](n3nncc3-c3ccc(Cl)c(Cl)c3)[C@@H](CO)O2)c(=O)[nH]c1=O,100%,31%,Activity [4]: inactive
Cc1cn([C@H]2C[C@H](n3cc(COc4ccccc4)nn3)[C@@H](CO)O2)c(=O)[nH]c1=O,85%,7%,–
Cc1cn([C@H]2C[C@H](n3cc(-c4ccc(Cl)c(Cl)c4)nn3)[C@@H](CO)O2)c(=O)[nH]c1=O,100%,6%,–
COc1ccc2cc(OCc3cnnn3[C@H]3C[C@H](n4cc(C)c(=O)[nH]c4=O)O[C@@H]3CO)ccc2c1,100%,57%,Activity [4]: inactive
COc1ccc2ccc(OCc3cn([C@H]4C[C@H](n5cc(C)c(=O)[nH]c5=O)O[C@@H]4CO)nn3)cc2c1,100%,0%,–
Cc1cn([C@H]2C[C@H](n3cc(-c4ccc(-c5ccccc5)cc4)nn3)[C@@H](CO)O2)c(=O)[nH]c1=O,88%,91%,–
Cc1cn([C@H]2C[C@H](n3nncc3COc3ccc4ccccc4c3)[C@@H](CO)O2)c(=O)[nH]c1=O,95%,88%,EC50 [9]: 1.9 µM; EC50 [6]: > 5 µM; Ratio EC50 [7]: <0.5; EC50 [8]: 2.4 µM; CC50 (CEM-SS [10]): 70 µM; selectivity ratio [11]: 37
COc1ccc2ccc(OCc3cnnn3[C@H]3C[C@H](n4cc(C)c(=O)[nH]c4=O)O[C@@H]3CO)cc2c1,99%,10%,–
Cc1cn([C@H]2C[C@H](n3nncc3-c3ccc(Oc4ccccc4)cc3)[C@@H](CO)O2)c(=O)[nH]c1=O,97%,67%,Activity [4]: inactive
COC(=O)C(Cc1ccc(OCc2cn([C@H]3C[C@H](n4cc(C)c(=O)[nH]c4=O)O[C@@H]3CO)nn2)cc1)NC(=O)OC(C)(C)C (stereo not given in full),99%,0%,–
Cc1cn([C@H]2C[C@H](n3cc(-c4ccnc5ccccc45)nn3)[C@@H](CO)O2)c(=O)[nH]c1=O,100%,44%,–
Cc1cn([C@H]2C[C@H](n3nncc3-c3ccc(Cl)cc3)[C@@H](CO)O2)c(=O)[nH]c1=O,100%,23%,–
Cc1cn([C@H]2C[C@H](n3nncc3C3CC3)[C@@H](CO)O2)c(=O)[nH]c1=O,100%,17%,–

Compound,Activity (CEM-SS [1]),inhibition at 10 µM [2],further results
Cc1cn([C@H]2C[C@H](n3nncc3-c3ccc4[nH]ccc4c3)[C@@H](CO)O2)c(=O)[nH]c1=O,82%,12%,–
Cc1cn([C@H]2C[C@H](n3cc(C4CC4)nn3)[C@@H](CO)O2)c(=O)[nH]c1=O,100%,1%,–
Cc1cn([C@H]2C[C@H](n3nncc3-c3ccccc3)[C@@H](CO)O2)c(=O)[nH]c1=O,100%,44%,–
Cc1cn([C@H]2C[C@H](n3cc(-c4ccc5[nH]ccc5c4)nn3)[C@@H](CO)O2)c(=O)[nH]c1=O,100%,35%,–
Cc1cn([C@H]2C[C@H](n3cc(-c4ccc(Cl)cc4)nn3)[C@@H](CO)O2)c(=O)[nH]c1=O,100%,0%,–
Cc1cn([C@H]2C[C@H](n3nncc3-c3ccnc4ccccc34)[C@@H](CO)O2)c(=O)[nH]c1=O,94%,74%,–
COc1ccc2cc(-c3cn([C@H]4C[C@H](n5cc(C)c(=O)[nH]c5=O)O[C@@H]4CO)nn3)ccc2c1,95%,35%,–
Cc1cn([C@H]2C[C@H](n3cc(-c4ccc(Oc5ccccc5)cc4)nn3)[C@@H](CO)O2)c(=O)[nH]c1=O,100%,0%,–
Cc1cn([C@H]2C[C@H](n3cc(-c4cc5ccccc5c5ccccc45)nn3)[C@@H](CO)O2)c(=O)[nH]c1=O,100%,42%,EC50 [6]: 4.7 µM; Ratio EC50 [7]: 0.2; EC50 [8]: 1 µM
Cc1cn([C@H]2C[C@H](n3nncc3-c3cc4ccccc4c4ccccc34)[C@@H](CO)O2)c(=O)[nH]c1=O,100%,100%,EC50 [9]: 0.1 µM; EC50 [6]: > 5 µM; CC50 (CEM-SS [10]): 21 µM; selectivity ratio [11]: 210
Cc1cn([C@H]2C[C@H](n3cc(COc4ccc5ccccc5c4)nn3)[C@@H](CO)O2)c(=O)[nH]c1=O,100%,0%,–
Cc1cn([C@H]2C[C@H](n3cc(C4(O)c5ccccc5-c5ccccc54)nn3)[C@@H](CO)O2)c(=O)[nH]c1=O,100%,11%,–
Cc1cn([C@H]2C[C@H](n3nncc3C3(O)c4ccccc4-c4ccccc43)[C@@H](CO)O2)c(=O)[nH]c1=O,97%,0%,–
Cc1cn([C@H]2C[C@H](n3nncc3-c3ccc(-c4ccccc4)cc3)[C@@H](CO)O2)c(=O)[nH]c1=O,80%,63%,Activity [4]: inactive
Cc1cn([C@H]2C[C@H](n3nncc3-c3ccc4ccccc4c3)[C@@H](CO)O2)c(=O)[nH]c1=O,100%,37%,–
Cc1cn([C@H]2C[C@H](n3cc(-c4ccc5ccccc5c4)nn3)[C@@H](CO)O2)c(=O)[nH]c1=O,98%,33%,EC50 [6]: 7.2 µM; Ratio EC50 [7]: 0.3; EC50 [8]: 2.1 µM
Cc1cn([C@H]2C[C@H](n3cc(-c4cccc5ccccc45)nn3)[C@@H](CO)O2)c(=O)[nH]c1=O,100%,1%,–
Cc1cn([C@H]2C[C@H](n3cc(CO)nn3)[C@@H](CO)O2)c(=O)[nH]c1=O,100%,5%,–
COC(=O)C(Cc1ccc(OCc2cnnn2[C@H]2C[C@H](n3cc(C)c(=O)[nH]c3=O)O[C@@H]2CO)cc1)NC(=O)OC(C)(C)C (stereo not given in full),90%,17%,–
Cc1cn([C@H]2C[C@H](O)[C@@H](COP(=O)(O)OP(=O)(O)OP(=O)(O)O)O2)c(=O)[nH]c1=O,–,–,Activity [3]: Active
Cc1cn([C@H]2C[C@H](n3nncc3C3CCCCC3)[C@@H](CO)O2)c(=O)[nH]c1=O,88%,43%,Activity [4]: inactive
Cc1cn([C@H]2C[C@H](n3cc(C4CCCCC4)nn3)[C@@H](CO)O2)c(=O)[nH]c1=O,100%,0%,–
